Laboratory results published in ChEMBL document CHEMBL6115053, “Optimization and Characterization of N-Acetamide Indoles as Antimalarials That Target PfATP4” (J Med Chem, 2025).
Converted amounts (≈) assume the structure as drawn. The source made the active and inactive calls. The calls are words filed in the database; no cut-off is given here.

Legend:
[1] = system: Plasmodium knowlesi; assay: Antiplasmodial activity against wild type Plasmodium knowlesi YH1 incubated for 30 hrs by SYBR staining based flow cytometry assay; assay type: functional, organism-based; conditions: YH1, 30 h
[2] = system: Plasmodium falciparum; assay: Antimalarial activity against trophozoite stage Plasmodium falciparum 3D7 at 10 times EC50 incubated for 48 hrs by SYBR Green dye based analysis; assay type: functional, organism-based
[3] = system: Plasmodium falciparum; assay: Antimalarial activity against trophozoite stage Plasmodium falciparum 3D7 assessed as reduction in parasitemia at 10 times EC50 incubated for 24 hrs by SYBR Green dye based analysis; assay type: functional, organism-based
[4] = system: Plasmodium falciparum; assay: Antiplasmodial activity against multidrug-resistant Plasmodium falciparum Dd2 harboring plasmodium falciparum ATP4 I398F/P990R/D1247Y mutant by SYBR green staining based analysis; assay type: functional, organism-based
[5] = system: Plasmodium falciparum; assay: Antiplasmodial activity against N-(2,6-difluorophenyl)-2-(6-(5-methyl-1,3,4-oxadiazol-2-yl)-1H-indol-1-yl)acetamide-resistant Plasmodium falciparum Dd2 harboring plasmodium falciparum ATP4 D425E mutant by SYBR green staining based analysis; assay type: functional, organism-based
[6] = molecular target: T1, P-type sodium-transporting ATPase4 (Plasmodium falciparum (isolate 3D7), UniProt A0A143ZZK9); assay: Inhibition of Plasmodium falciparum 3D7 ATP4 assessed as increase in Na+ concentration in parasite cytosol measured for 60 mins; assay type: subcellular
T1 sequence (A0A143ZZK9 whole entry): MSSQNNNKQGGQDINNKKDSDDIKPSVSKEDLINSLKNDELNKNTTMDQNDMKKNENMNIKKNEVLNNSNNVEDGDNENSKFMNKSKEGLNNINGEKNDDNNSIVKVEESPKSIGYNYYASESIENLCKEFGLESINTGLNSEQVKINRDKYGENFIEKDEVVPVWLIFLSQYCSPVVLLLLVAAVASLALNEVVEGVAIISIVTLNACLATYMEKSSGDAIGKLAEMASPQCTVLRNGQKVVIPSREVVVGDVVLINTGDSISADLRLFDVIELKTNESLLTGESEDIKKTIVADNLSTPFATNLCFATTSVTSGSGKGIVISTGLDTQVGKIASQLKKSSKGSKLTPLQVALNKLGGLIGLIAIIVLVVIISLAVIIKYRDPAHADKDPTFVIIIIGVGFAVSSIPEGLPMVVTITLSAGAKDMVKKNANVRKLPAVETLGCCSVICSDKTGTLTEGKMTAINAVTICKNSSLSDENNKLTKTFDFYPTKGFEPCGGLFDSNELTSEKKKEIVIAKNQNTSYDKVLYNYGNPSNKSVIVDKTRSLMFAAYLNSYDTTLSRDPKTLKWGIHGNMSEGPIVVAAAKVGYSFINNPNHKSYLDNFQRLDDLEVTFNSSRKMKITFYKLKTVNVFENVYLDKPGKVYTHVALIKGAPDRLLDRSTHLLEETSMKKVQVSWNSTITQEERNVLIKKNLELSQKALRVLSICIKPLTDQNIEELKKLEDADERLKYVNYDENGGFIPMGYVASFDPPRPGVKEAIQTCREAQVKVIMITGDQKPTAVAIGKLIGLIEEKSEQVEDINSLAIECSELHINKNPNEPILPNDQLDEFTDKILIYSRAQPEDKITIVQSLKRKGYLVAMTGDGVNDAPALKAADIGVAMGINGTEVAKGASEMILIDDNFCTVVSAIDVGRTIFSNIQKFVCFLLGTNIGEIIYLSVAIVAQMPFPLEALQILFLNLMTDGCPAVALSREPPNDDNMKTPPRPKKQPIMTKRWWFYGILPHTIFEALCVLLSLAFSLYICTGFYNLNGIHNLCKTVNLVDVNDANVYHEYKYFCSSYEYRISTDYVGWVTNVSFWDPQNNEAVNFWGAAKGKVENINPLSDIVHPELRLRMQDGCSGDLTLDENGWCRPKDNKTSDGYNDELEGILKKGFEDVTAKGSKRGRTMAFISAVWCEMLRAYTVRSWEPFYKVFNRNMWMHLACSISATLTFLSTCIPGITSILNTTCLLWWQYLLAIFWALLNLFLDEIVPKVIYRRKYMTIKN

[7] = system: Plasmodium falciparum; assay: Antimalarial activity against synchronized-ring stage Plasmodium falciparum 3D7 assessed as reduction in parasitemia at 10 times EC50 measured at 72 hrs post-treatment by LDH assay; assay type: functional, organism-based
How it was run: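 Parasite reduction ratio assay in P. falciparum 3D7 with an LDH read-out. Means and SDs were taken from three replicate experiments.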

[8] = system: Plasmodium falciparum; assay: Antiplasmodial activity against W454-resistant population 1 Plasmodium falciparum 3D7 harboring Plasmodium falciparum ATP4 L928F mutant by LDH assay; assay type: functional, organism-based
[9] = system: Plasmodium falciparum; assay: Antiplasmodial activity against Plasmodium falciparum 3D7 infected in human […] cells incubated for 72 hrs; assay type: functional, organism-based; conditions: 3D7, 72 h
[10] = system: Plasmodium falciparum; assay: Antimalarial activity against Plasmodium falciparum NF54 infected assessed as inhibition of female gamete formation incubated for 48 hrs by automated bright field microscopic analysis; assay type: functional, organism-based; conditions: NF54, 48 h
[11] = system: Plasmodium falciparum; assay: Antiplasmodial activity against multi-drug resistant Plasmodium falciparum Dd2; assay type: functional, organism-based
[12] = system: Plasmodium falciparum; assay: Antiplasmodial activity against W454-resistant population 2 Plasmodium falciparum 3D7 harboring Plasmodium falciparum ATP4 L928F mutant by LDH assay; assay type: functional, organism-based
[13] = system: Plasmodium falciparum; assay: Antiplasmodial activity against multidrug-resistant Plasmodium falciparum Dd2 harboring plasmodium falciparum ATP4 G358S mutant by SYBR green staining based analysis; assay type: functional, organism-based
[14] = system: Plasmodium falciparum; assay: Antiplasmodial activity against N-(2,6-difluorophenyl)-2-(6-(5-methyl-1,3,4-oxadiazol-2-yl)-1H-indol-1-yl)acetamide-resistant Plasmodium falciparum Dd2 harbouring ATP4 genome with 2.8 fold CNV by SYBR green staining based analysis; assay type: functional, organism-based
[15] = system: Plasmodium falciparum; assay: Antiplasmodial activity against W454-resistant population 3 Plasmodium falciparum 3D7 harboring Plasmodium falciparum ATP4 L928F mutant by LDH assay; assay type: functional, organism-based
[16] = system: HepG2; assay: Cytotoxicity against human HepG2 cells; assay type: functional
[17] = molecular target: T2, P-type sodium-transporting ATPase4 (Plasmodium falciparum (isolate 3D7)) (UniProt A0A143ZZK9); assay: Inhibition of Plasmodium falciparum 3D7 ATP4 assessed as increase in Na+ concentration in parasite cytosol upto 1000 nM measured for 60 mins; assay type: subcellular
T2 sequence (whole entry): T1 sequence (A0A143ZZK9 whole entry)

[18] = system: Plasmodium falciparum; assay: Antiplasmodial activity against multidrug resistant Plasmodium falciparum Cam3.1 incubated for 48 hrs by SYBR staining based fluorometer assay; assay type: functional, organism-based; conditions: Cam3.1, 48 h
[19] = system: Plasmodium falciparum; assay: Antiplasmodial activity against multidrug resistant Plasmodium falciparum W2mef incubated for 48 hrs by SYBR staining based fluorometer assay; assay type: functional, organism-based
[20] = system: Plasmodium falciparum; assay: Antimalarial activity against Plasmodium falciparum NF54 infected assessed as inhibition of male gamete formation incubated for 48 hrs by automated bright field microscopic analysis; assay type: functional, organism-based; conditions: NF54, 48 h
[21] = system: Plasmodium falciparum; assay: Antiplasmodial activity against asexual Plasmodium falciparum 3D7 infected in human […] cells assessed as reduction in parasite growth measured for 72 hrs by LDH assay; assay type: functional, organism-based; conditions: 3D7, 72 h
[22] = (§1) Cytotoxicity against human HepG2 cells assessed as inhibition of cell growth incubated for 48 hrs by celltiterglo assay; assay type: toxicity, cell-based; conditions: HepG2 cells
[23] = system: Plasmodium falciparum; assay: Antiplasmodial activity against Plasmodium falciparum 3D7 infected in RBC assessed as reduction in extracellular parasite growth measured for 8 hrs by Giemsa-staining based microscopic analysis; assay type: functional; parameters: scale not given: the % may be the effect or the level left
How it was run: (§2)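 Giemsa-stained thin smears were read at 8 h and the percentages of extracellular and intracellular parasites counted, compared with untreated parasites at 0 h.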

[24] = Aqueous solubility in PBS buffer at pH 7.4; assay type: physicochemical
[25] = system: Plasmodium falciparum; assay: Antiplasmodial activity against Plasmodium falciparum 3D7 infected in RBC assessed as reduction in parasite growth measured for 8 hrs by Giemsa-staining based microscopic analysis; assay type: functional, organism-based; how it was run: as §2
[26] = system: Plasmodium falciparum; assay: Antiplasmodial activity against Plasmodium falciparum 3D7 infected in human […] cells; assay type: functional, organism-based
[27] = Metabolic stability in human liver microsome assessed as intrinsic clearance; assay type: ADME; conditions: microsomes
[28] = system: Plasmodium falciparum; assay: Antiplasmodial activity against N-(2,6-difluorophenyl)-2-(6-(5-methyl-1,3,4-oxadiazol-2-yl)-1H-indol-1-yl)acetamide-resistant Plasmodium falciparum Dd2 harboring plasmodium falciparum ATP4 F156L mutant by SYBR green staining based analysis; assay type: functional, organism-based
[29] = system: HepG2; assay: as §1; assay type: toxicity, cell-based; conditions: hepg2, 48 h
[30] = Metabolic stability in rat hepatocyte […] assessed as intrinsic clearance measured per 10^6 cells; assay type: ADME, cell-based; conditions: hepatocytes
[31] = Metabolic stability in mouse liver microsome assessed as intrinsic clearance; assay type: ADME; conditions: microsomes
[32] = Lipophilicity, logD of compound at pH 7.4 by shake-flask method; assay type: physicochemical; conditions: buffer
[33] = system: Plasmodium falciparum; assay: Antiplasmodial activity against multidrug resistant Plasmodium falciparum 7G8 incubated for 48 hrs by SYBR staining based fluorometer assay; assay type: functional, organism-based; conditions: 7G8, 48 h
[34] = system: Plasmodium falciparum; assay: Antiplasmodial activity against wild type Plasmodium falciparum 3D7 incubated for 48 hrs; assay type: functional, organism-based; conditions: 3D7, 48 h
[35] = molecular target: T1, P-type sodium-transporting ATPase4; assay: Inhibition of Plasmodium falciparum 3D7 ATP4
[36] = molecular target: T2, P-type sodium-transporting ATPase4 (Plasmodium falciparum (isolate 3D7)); assay: Inhibition of Plasmodium falciparum 3D7 ATP4 assessed as reduction in Na+-ATPase activity at 2 uM incubated for 10 mins under high [Na+] condition in absence of KAE609

SMILES | EC50 [1] [nM] | Activity [2] | EC50 [4] [nM] | EC50 [5] [nM] | IC50 [6] [nM] | EC50 [8] [nM] | EC50 [9] [nM] | EC50 [10] [nM] | EC50 [11] [nM] | EC50 [12] [nM] | EC50 [13] [nM] | EC50 [14] [nM] | EC50 [15] [nM] | CC50 [16] [nM] | inhibition [17] | EC50 [18] [nM] | EC50 [19] [nM] | EC50 [20] [nM] | EC50 [21] [nM] | solubility kinetic [24] [µM] | also measured
CCc1nnc(-c2ccc3ccn(CC(=O)Nc4cc(OC)c(OC)c(OC)c4)c3c2)o1 | 431 | Active | 238 | 241 | ~400 | 1940 | 123 | 7200 | 320 | 1990 | 1370 | 290 | 1800 | > 40000 | Active | 381 | 272 | 7400 |  |  | Activity [3]: Active; Activity [7]: Active
Cc1nc(-c2ccc3ccn(CC(=O)Nc4ccccc4Cl)c3c2)no1 |  |  |  |  |  |  |  |  |  |  |  |  |  |  |  |  |  |  | 955 |  | CC50 at 48 h [22]: > 40000 nM
Cc1nnc(-c2ccc3ccn(CC(=O)Nc4ccccc4Cl)c3c2)o1 |  | Active | 2540 | 786 | ~400 | > 10000 | 569 | 5000 |  | > 10000 | 1280 | 901 | > 10000 | > 40000 | Active |  |  | 3600 | 667 | 10.9 (≈ 4 µg/mL) | Activity [23]: 3.5%; Activity [25]: Active; EC50 [26]: 667 nM; intrinsic clearance (CLint) [27]: > 462 µL/min/mg; EC50 [28]: 1160 nM; CC50 [29]: > 40000 nM; intrinsic clearance (CLint) [30]: > 92 uL/min/10^6 cells; intrinsic clearance (CLint) [31]: 410 µL/min/mg; logD [32]: 3.1
Cn1cc(-c2ccc3ccn(CC(=O)Nc4ccccc4Cl)c3c2)cn1 | 661 | Active | 2510 | 892 |  |  | 409 |  | 385 |  | 1650 | 1160 |  |  |  | 476 | 279 |  | 593 | 4.1 (≈ 1.5 µg/mL) | EC50 [33]: 526 nM; EC50 [34]: 236 nM; intrinsic clearance (CLint) [27]: > 462 µL/min/mg; EC50 [28]: 803 nM; IC50 [35]: 790 nM; CC50 [29]: > 40000 nM; intrinsic clearance (CLint) [30]: 91 uL/min/10^6 cells; inhibition [36]: Active; logD [32]: 3.6
